How the values were obtained:
Type in all cases: functional
[1] = test system: SNB-19; test: Cytotoxicity against human SNB19 cells assessed as cell growth at 0.01 uM after 48 hrs by sulforhodamine B assay; conditions: SNB-19, 48 h, read-out: Activity
[2] = test system: M14; test: Cytotoxicity against human M14 cells assessed as cell growth at 0.001 uM after 48 hrs by sulforhodamine B assay; conditions: M14, 48 h, read-out: Activity
[3] = test system: SNB-19; test: Cytotoxicity against human SNB19 cells assessed as cell growth at 100 nM after 48 hrs by sulforhodamine B assay; conditions: SNB-19, 48 h, read-out: Activity
[4] = test system: EKVX; test: Growth inhibition of human EKVX cells after 48 hrs by sulforhodamine B assay; conditions: for CC50: read-out: LC50 (the source's name)
Method in brief: (§1)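 NCI five-dose SRB assay in RPMI 1640 with 5% FBS and 2 mM L-glutamine. Cells were preincubated 24 h, then exposed 48 h at 37 °C to five concentrations (10-fold or half-log serial dilutions from DMSO stocks). TCA fixation, SRB staining, and absorbance at 515 nm followed. IC50 was taken where [(Ti−Tz)/(C−Tz)]×100 = 50, with Tz as time-zero cell density.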

[5] = test system: OVCAR-4; test: Cytotoxicity against human OVCAR4 cells assessed as cell growth at 1 uM after 48 hrs by sulforhodamine B assay; conditions: OVCAR-4, 48 h, read-out: Activity
[6] = test system: NCI/ADR-RES; test: Cytotoxicity against human NCI/ADR-RES cells assessed as cell growth at 10 uM; conditions: read-out: Activity
Method in brief: (§2)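 NCI-60 screen: cells grown in RPMI 1640 with 5% FBS and 2 mM L-glutamine, plated at 5000–40,000 cells/well according to doubling time, and preincubated 24 h at 37 °C, 5% CO2. The single 10 µM dose (DMSO stock) was added, then incubated 48 h. Cells were TCA-fixed and stained with 0.4% SRB, read at 515 nm, and growth % calculated against time-zero and control plates.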

[7] = test system: BT-549; test: Cytotoxicity against human BT549 cells assessed as cell growth at 0.01 uM after 48 hrs by sulforhodamine B assay; conditions: BT-549, 48 h, read-out: Activity
Method in brief: (§3)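 NCI-60 five-dose screen. Cells were grown in RPMI 1640 with 5% FBS and 2 mM L-glutamine, plated at 5000–40,000 cells/well and preincubated for 24 h. Time-zero plates were TCA-fixed. DMSO-solubilized drug was added at five concentrations (10-fold or ½-log serial dilutions) for 48 h at 37 °C, 5% CO2. Cells were TCA-fixed, stained with 0.4% SRB and read at 515 nm. Percent growth used time-zero, control and test absorbances.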

[8] = test system: K562; test: Cytotoxicity against human K562 cells assessed as cell growth at 0.001 uM after 48 hrs by sulforhodamine B assay; conditions: K562, 48 h, read-out: Activity
[9] = test system: SN12C; test: Growth inhibition of human SN12C cells after 48 hrs by sulforhodamine B assay
Method in brief: (§4)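 NCI 60-cell screen, five-dose mode. Cells grown in RPMI 1640 with 5% FBS and 2 mM L-glutamine and plated at 5000-40,000 cells/well according to doubling time. After 24 h preincubation, a Tz plate was TCA-fixed. Five concentrations (10-fold or 1/2 log dilutions) were applied for 48 h at 37 °C. SRB staining read at 515 nm. IC50 taken from [(Ti-Tz)/(C-Tz)]×100 = 50.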

[10] = test system: MOLT-4; test: Cytotoxicity against human MOLT4 cells assessed as cell growth at 0.001 uM after 48 hrs by sulforhodamine B assay; conditions: MOLT-4, 48 h, read-out: Activity
[11] = test system: LOX IMVI; test: Cytotoxicity against human LOXIMVI cells assessed as cell growth at 10 uM; conditions: read-out: Activity; method in brief: as §2
[12] = test system: OVCAR-8; test: Cytotoxicity against human OVCAR8 cells assessed as cell growth at 0.01 uM after 48 hrs by sulforhodamine B assay; conditions: OVCAR-8, 48 h, read-out: Activity
[13] = test system: UACC-62; test: Cytotoxicity against human UACC62 cells assessed as cell growth at 10 uM after 48 hrs by sulforhodamine B assay; conditions: UACC-62, 48 h, read-out: Activity
[14] = test system: Malme-3M; test: Cytotoxicity against human MALME-3M cells assessed as cell growth at 1 uM after 48 hrs by sulforhodamine B assay; conditions: read-out: Activity
[15] = Growth inhibition of human Hs 578T cells after 48 hrs by sulforhodamine B assay; conditions: for CC50: read-out: LC50 (the source's name); method in brief: as §4
[16] = test system: A498; test: Cytotoxicity against human A498 cells assessed as cell growth at 0.001 uM after 48 hrs by sulforhodamine B assay; conditions: A498, 48 h, read-out: Activity; method in brief: as §3
[17] = test system: NCI-H322M; test: Cytotoxicity against human NCI-H322M cells assessed as cell growth at 10 uM; conditions: read-out: Activity; method in brief: as §2
[18] = test system: HCC 2998; test: Cytotoxicity against human HCC2998 cells assessed as cell growth at 0.01 uM after 48 hrs by sulforhodamine B assay; conditions: HCC 2998, 48 h, read-out: Activity
[19] = test system: HT-29; test: Cytotoxicity against human HT-29 cells assessed as cell growth at 0.01 uM after 48 hrs by sulforhodamine B assay; conditions: HT-29, 48 h, read-out: Activity
[20] = test system: RXF 393; test: Cytotoxicity against human RXF393 cells assessed as cell growth at 10 uM; conditions: read-out: Activity; method in brief: as §2
[21] = test system: M14; test: Cytotoxicity against human M14 cells assessed as cell growth at 1 uM after 48 hrs by sulforhodamine B assay; conditions: M14, 48 h, read-out: Activity
[22] = test system: MCF7; test: Cytotoxicity against human MCF7 cells assessed as cell growth at 0.01 uM after 48 hrs by sulforhodamine B assay; conditions: MCF7, 48 h, read-out: Activity
[23] = test system: NCI/ADR-RES; test: Cytotoxicity against human NCI/ADR-RES cells assessed as cell growth at 0.01 uM after 48 hrs by sulforhodamine B assay; conditions: read-out: Activity
[24] = test system: MOLT-4; test: Cytotoxicity against human MOLT4 cells assessed as cell growth at 1 uM after 48 hrs by sulforhodamine B assay; conditions: MOLT-4, 48 h, read-out: Activity
[25] = test system: OVCAR-8; test: Cytotoxicity against human OVCAR8 cells assessed as cell growth at 10 uM; conditions: read-out: Activity; method in brief: as §2
[26] = test system: COLO 205; test: Cytotoxicity against human COLO205 cells assessed as cell growth at 1 uM after 48 hrs by sulforhodamine B assay; conditions: COLO 205, 48 h, read-out: Activity; method in brief: as §3
[27] = test system: SW-620; test: Growth inhibition of human SW620 cells after 48 hrs by sulforhodamine B assay; conditions: SW-620, 48 h; for CC50: read-out: LC50 (the source's name); method in brief: as §4
[28] = test system: A498; test: Growth inhibition of human A498 cells after 48 hrs by sulforhodamine B assay; conditions: A498, 48 h; method in brief: as §1
[29] = test system: EKVX; test: Cytotoxicity against human EKVX cells assessed as cell growth at 10 uM; conditions: read-out: Activity
Method in brief: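 Single-dose NCI-60 screen at 10 µM. Cells were grown in RPMI 1640 with 5% FBS and 2 mM L-glutamine, then treated for 48 h at 37 °C. Protein was measured by SRB staining with absorbance at 515 nm. Percentage growth was recorded, and inhibition percentage was calculated as 100 minus growth percentage.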

Structure (SMILES)	growth at 0.01 µM [1] [%]	growth at 0.001 µM [2] [%]	growth at 0.1 µM [3] [%]	GI50 [4] [µM]	TGI [4] [µM]	CC50 [4] [µM]	growth at 1 µM [5] [%]	growth at 10 µM [6] [%]	growth at 0.01 µM [7] [%]	growth at 0.001 µM [8] [%]	GI50 [9] [µM]	LC50 [9] [µM]	TGI [9] [µM]	growth at 0.001 µM [10] [%]	growth at 10 µM [11] [%]	growth at 0.01 µM [12] [%]	growth at 10 µM [13] [%]	growth at 1 µM [14] [%]	GI50 [15] [µM]	TGI [15] [µM]	also measured
COc1cc(C)cc(-c2c(-c3ccnc(-c4ccc(C(C)=O)cc4)c3)cnn2CC#N)c1	102	95	99	5.8	> 100	> 100	27	60.1	86	81	4.49	> 100	> 100	102	58.8	83	35	36	1.68	5.68	CC50 [15]: > 100 µM; growth at 0.001 µM [16]: 74%; growth at 10 µM [17]: 104%; growth at 0.01 µM [18]: 98%; growth at 0.01 µM [19]: 96%; growth at 10 µM [20]: 54.8%; growth at 1 µM [21]: -19%; growth at 0.01 µM [22]: 92%; growth at 0.01 µM [23]: 91%; growth at 1 µM [24]: 7%; growth at 10 µM [25]: 80.1%; growth at 1 µM [26]: -78%; GI50 [27]: 2.27 µM; TGI [27]: > 100 µM; CC50 [27]: > 100 µM; GI50 [28]: 2.03 µM; LC50 [28]: > 100 µM; TGI [28]: > 100 µM; growth at 10 µM [29]: 98.6%
Cc1cc(O)cc(-c2nn(CC#N)cc2-c2ccnc(-c3ccc(Oc4ccccc4)cc3)c2)c1	100	95	94	2.16	8.95	> 100	21	37.9	91	63	1.8	9.01	4.02	99	16.6	91	-95	-75	2.02	6.08	CC50 [15]: > 100 µM; growth at 0.001 µM [16]: 88%; growth at 10 µM [17]: 80.7%; growth at 0.01 µM [18]: 89%; growth at 0.01 µM [19]: 104%; growth at 10 µM [20]: 24.6%; growth at 1 µM [21]: -96%; growth at 0.01 µM [22]: 92%; growth at 0.01 µM [23]: 96%; growth at 1 µM [24]: -16%; growth at 10 µM [25]: 37.2%; growth at 1 µM [26]: -94%; GI50 [27]: 1.94 µM; TGI [27]: 4.33 µM; CC50 [27]: 9.63 µM; GI50 [28]: 3.87 µM; LC50 [28]: 44.1 µM; TGI [28]: 16.7 µM; growth at 10 µM [29]: 44.9%

Reference: ChEMBL document CHEMBL1165950, “Design and synthesis of new potent anticancer pyrazoles with high FLT3 kinase inhibitory selectivity” (Bioorg Med Chem, 2010)
